Source: PubChem BioAssay
Gli-Sufu antag: antagonists of Gli-Sufu signaling | Sufu-KO-LIGHT fibroblasts, Gli luciferase reporter luminescence | inhibition, % at 5 µM | 340,000 compounds, 0.74% hits | AID 588413;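 active = inhibition above about 55%, limit read from the data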;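 note: 0% = DMSO-treated cells and 100% = wells with medium but no cells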
697 NFkB inh: inhibitors of the PMA/ionomycin-induced NF-kB reporter in 697 B cells. 330,000 compounds, 0.33% hits. AID 435022. inhibition, % at 4 µM. 697 B-cell NF-kB luciferase reporter, 16 h; in the data active = inhibition above about 35%
UPR XBP1 act: activators of adaptive arm of unfolded protein response (XBP1) | AID 463104 | 330,000 compounds, 0.33% hits | CHO-XBP1 luciferase reporter, IRE1-XBP1 UPR activation, luminescence; percent of tunicamycin response, DMSO as zero | activation, % at 20 µM;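 active = versus positive control, 20 µM dose yields 30% or more activation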;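 note: 100% = tunicamycin at 10 µg/mL and 0% = DMSO only wells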
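Material – CHO cell line with stable XBP1 luciferase reporter · Buffer or medium – F12 plus 10% FBS · Compound – single point, 20 µM final compound, 1% DMSO · Schedule – 16-18 h cell attachment at 37 °C, then 6 h compound exposure · Signal – Steady-Glo luminescence read · Benchmarks – high control tunicamycin 10 µg/mL final, low control DMSO vehicle only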
UPR CHOP act: activators of apoptotic arm of unfolded protein response (CHOP) | activation, % at 10 µM | CHO-CHOP luciferase reporter, UPR activation, luminescence; percent of tunicamycin response over DMSO baseline | AID 449763 | 330,000 compounds, 0.34% hits;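 active = at 10 µM dose, activation of 40% or more, normalized to positive control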;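 note: 100% = tunicamycin at 10 µg/mL and 0% = DMSO alone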
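Test system: CHO-CHOP cells, stable luciferase reporter of PERK-eIF2a-CHOP signalling | Quantity: 500 CHO-CHOP cells per well | Buffer or medium: F12 plus 10% serum | Compound dosing: 10 µM single point, 0.5% DMSO | Schedule: 6 h compound treatment, 37 °C | Signal: Luciferase luminescence | Control set: Tunicamycin high control, DMSO low control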
Jurkat NFkB inh: inhibitors of the PMA/ionomycin-induced NF-kB reporter in Jurkat cells. PMA/ionomycin-induced NF-kB luciferase reporter, luminescence. inhibition, % at 4 µM. 330,000 compounds, 0.53% hits. AID 435003; in the data active = inhibition above about 50%
CHOP inh: CHOP inhibition in unfolded protein response | CHO-K1 CHOP-promoter luciferase, tunicamycin-induced, 15-18 h | inhibition, % at 10 µM | 220,000 compounds, 3.8% hits | AID 2732;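 active = compounds that reduced the stress-induced luciferase reporter signal by more than about 70% of percent inhibition, limit read from the data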;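 note: 0% = tunicamycin plus vehicle and 100% = wells without tunicamycin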
697 NFkB conf: inhibitors of the PMA/ionomycin-induced NF-kB reporter in 697 B cells, retest; shares compounds with 697 NFkB inh; 697 B-cell NF-kB luciferase, 16 h; inhibition, % at 4 µM; 2,000 compounds, 35% hits; AID 449746; in the data active = inhibition mostly above about 28%, no sharp cut-off; inactive = mostly below about 22%
An asterisk follows results filed as active. Most compounds without a hit are left out; they make up all but 3.9% or so of the library.

Results for COc1ccccc1N1CCN(C(=O)CSc2ccccc2)CC1 ?
Gli-Sufu antag: -15; 697 NFkB inh: -43; UPR XBP1 act: -1; UPR CHOP act: 4; Jurkat NFkB inh: -34; CHOP inh: 4

Results for CCCCn1c(N)c(N(CC)C(=O)C2CCN(C(=O)c3ccccc3C)CC2)c(=O)[nH]c1=O ?
Gli-Sufu antag: 0; 697 NFkB inh: 5; UPR XBP1 act: -1; UPR CHOP act: -1; Jurkat NFkB inh: 7

What do the screens show for `O=C(c1ccoc1)N1CCC2(CC1)Oc1ccc(F)cc1C(=O)C21CC(c2ccc(Cl)cc2)=NO1` (stereo not drawn)?
Gli-Sufu antag: 7; 697 NFkB inh: 36*; UPR XBP1 act: -3; UPR CHOP act: 0; Jurkat NFkB inh: 18; CHOP inh: -1; 697 NFkB conf: 19

How did O=C(NCCCN1CCOCC1)c1ccc2nc(Cc3cccc(Cl)c3)oc2c1 do in these assays?
Gli-Sufu antag: 6; 697 NFkB inh: 6; UPR XBP1 act: -6; UPR CHOP act: -3; Jurkat NFkB inh: 9

What do the screens show for `FC(F)(F)c1cccc(Oc2nc(-c3ccccc3)nnc2C(F)(F)F)c1`?
Gli-Sufu antag: 2; 697 NFkB inh: 5; UPR XBP1 act: 0; UPR CHOP act: 4; Jurkat NFkB inh: -2; CHOP inh: -25

How did COc1ccc(/C=N/NC(=O)c2cccnc2)cc1CN1CCc2ccccc2C1 do in these assays?
Gli-Sufu antag: 7; 697 NFkB inh: 2; UPR XBP1 act: -1; UPR CHOP act: 1; Jurkat NFkB inh: 11; CHOP inh: 0

Results for O=C(c1cccc(S(=O)(=O)N2CCOCC2)c1)N1CCCC1 ?
Gli-Sufu antag: 4; 697 NFkB inh: 36*; UPR XBP1 act: -1; UPR CHOP act: 0; Jurkat NFkB inh: 6; CHOP inh: 7; 697 NFkB conf: 8

How did c1ccc(Nc2nc(-c3ccncc3)nc3ccccc23)cc1 do in these assays?
Gli-Sufu antag: 30; 697 NFkB inh: -1; UPR XBP1 act: 4; UPR CHOP act: 4; Jurkat NFkB inh: -34; CHOP inh: -21

Results for Cc1ccsc1C(=O)NCCc1nnc2ccccn12 ?
Gli-Sufu antag: -42; 697 NFkB inh: -53; UPR XBP1 act: -1; UPR CHOP act: 6; Jurkat NFkB inh: -22

Results for CCCCCc1c(C)nc(Nc2nc(C)c3cc(OC)ccc3n2)[nH]c1=O ?
Gli-Sufu antag: -6; 697 NFkB inh: 39*; UPR XBP1 act: 18; UPR CHOP act: 1; Jurkat NFkB inh: 31; CHOP inh: 90*; 697 NFkB conf: 4

Results for COc1ccc2nc(NC(=O)c3ccccc3O)sc2c1 ?
Gli-Sufu antag: -93; 697 NFkB inh: -309; UPR XBP1 act: -6; UPR CHOP act: 4; Jurkat NFkB inh: -70; 697 NFkB conf: -224

What do the screens show for `COC(=O)c1c(NC(NC(=O)C(C)C)C(Cl)(Cl)Cl)sc2c1CCC2` (stereo not drawn)?
Gli-Sufu antag: -2; 697 NFkB inh: 3; UPR XBP1 act: 0; UPR CHOP act: 0; Jurkat NFkB inh: -2; CHOP inh: 34

What do the screens show for `Cc1nc(SCC(=O)Nc2cc(C)on2)c2c(=O)n(C)c(=O)n(C)c2n1`?
Gli-Sufu antag: 1; 697 NFkB inh: 8; UPR XBP1 act: 0; UPR CHOP act: -1; Jurkat NFkB inh: -4; CHOP inh: 17

Results for Cc1cc(OCC(=O)NC2CC2)c2c(C)c(C)c(=O)oc2c1 ?
Gli-Sufu antag: -1; 697 NFkB inh: 36*; UPR XBP1 act: 5; UPR CHOP act: 1; Jurkat NFkB inh: 7; 697 NFkB conf: 29*

Results for COc1ccc(NC(=O)CC(C)CC(=O)NCc2ccc(F)cc2)c(OC)c1 (stereo not drawn) ?
Gli-Sufu antag: -5; 697 NFkB inh: 1; UPR XBP1 act: -3; UPR CHOP act: -1; Jurkat NFkB inh: 4

Results for CCn1c(=O)cc(SCC(=O)N2CCN(c3ccccc3OC)CC2)c2ccccc21 ?
Gli-Sufu antag: 24; 697 NFkB inh: 36*; UPR XBP1 act: 1; UPR CHOP act: -1; Jurkat NFkB inh: -4; CHOP inh: -7; 697 NFkB conf: 9
